High-throughput results: PubChem BioAssay, several laboratories
PP1 inh: blocks human PP1-alpha phosphatase, a PP5 counter-screen; purified PP1alpha, OMFP fluorescence; hit rate 0.9% among 320,000; inhibition, % at 6.7 µM; AID 2235;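 active = inhibition above the mean inhibition of all tested compounds plus 3 SD, computed separately for each screening campaign, cut at about 15% in these data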
Target sequence (P62136 whole entry, looked up): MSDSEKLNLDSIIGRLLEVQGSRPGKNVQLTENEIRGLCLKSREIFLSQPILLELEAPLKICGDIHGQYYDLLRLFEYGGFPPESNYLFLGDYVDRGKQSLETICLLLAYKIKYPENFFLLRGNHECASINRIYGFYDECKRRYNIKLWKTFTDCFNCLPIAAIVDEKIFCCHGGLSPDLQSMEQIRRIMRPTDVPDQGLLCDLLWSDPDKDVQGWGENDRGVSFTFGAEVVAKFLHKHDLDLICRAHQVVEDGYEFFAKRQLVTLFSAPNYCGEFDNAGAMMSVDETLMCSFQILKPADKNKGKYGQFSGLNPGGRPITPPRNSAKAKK
pCIP destab: compounds decreasing mouse p/CIP protein stability; Q05BA5; F442A p/CIP-EGFP cells, EGFP fluorescence, 16 h; decrease of EGFP signal, % at 10 µM; hit rate 0.01% among 290,000; AID 1984;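 active = EGFP signal decrease of at least 30% at 10 µM or well 3 SD below plate mean, unless failing retest; inactive = the rest, including hits failing retest or dose response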
T cruzi repl: T. cruzi replication inhibition. T. cruzi beta-gal in NIH3T3, luminescence, 90 h. inhibition, % (no concentration beside the values). hit rate 1.4% among 300,000. AID 1885;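 active = mean inhibition across valid replicates above about 55%, limit read from the data; inconclusive = mean below that limit but half or more replicates reach it; inactive = mean below it, under half of replicates reach it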;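 also: signal also drops with host cell toxicity which is not excluded here; 0% = plate median of DMSO wells and 100% = zero luminescence signal; higher percent means less beta-gal luminescence so fewer parasites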
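assay system = mouse NIH/3T3 fibroblasts infected with β-gal-expressing T. cruzi Tulahuen C4 | input = 5,000 NIH/3T3 host cells per well | buffer or medium = DMEM plus 2% FBS | timing = 3 h host attachment, then at least 90 h co-culture | measured by = GalScreen luminescence, 60 min | evaluation = luminescence reflecting intracellular parasite burden, expressed as percent inhibition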
UBC13 polyUb: inhibitors of human UBC13 polyubiquitin chain formation | TR-FRET | inhibition, % at 20 µM | hit rate 0.47% among 330,000 | AID 485273; in the data active = inhibition above about 45%, passing the limit was not always enough; inconclusive = no clear call, values can overlap the other calls
Target sequence (P61088 whole entry, looked up): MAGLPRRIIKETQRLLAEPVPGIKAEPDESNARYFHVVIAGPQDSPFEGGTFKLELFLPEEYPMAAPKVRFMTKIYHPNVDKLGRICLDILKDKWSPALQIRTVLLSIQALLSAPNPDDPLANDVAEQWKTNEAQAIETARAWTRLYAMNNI
AI-2 QS modul: modulators of Vibrio harveyi AI-2 quorum sensing system; Vibrio harveyi JMH597 AI-2 luminescence/OD600 ratio, 9 h; active compounds read low; strain lacks LuxN and CqsS sensors; 0 = neutral-control median; activity change, % at 7.5 µM; hit rate 0.4% among 300,000; AID 2094; in the data active = activity change below about -75%, passing the limit was not always enough; inconclusive = no clear call, values can overlap the other calls;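 also: luminescence divided by OD600 gain over 9 h not by final OD600 alone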
JMH597 growth: retest Vibrio harveyi JMH597 growth inhibition | shares compounds with AI-2 QS modul | OD600 absorbance, 9 h; lacks LuxN and CqsS sensors | growth inhibition, % at 7.5 µM | hit rate 1% among 750;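 active = every replicate shows growth inhibition above 50%; inconclusive = at least half, but not all, replicates pass that cutoff; inactive = fewer than half of replicates pass it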
BB721 lum counter: retest counter-screen: lowers luminescence of constitutive-QS Vibrio harveyi BB721. shares compounds with AI-2 QS modul. 9 h. inhibition, % at 7.5 µM. hit rate 95% among 750. AID 2727;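 active = inhibition above about 80% in every replicate, not just on average, limit read from the data; inconclusive = at least half of replicates past the limit, but not all; inactive = fewer than half of replicates past the limit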
BB721 growth rt: retest Vibrio harveyi BB721 growth inhibition; AID 2728; growth inhibition, % at 7.5 µM; shares compounds with AI-2 QS modul; OD600 absorbance, 9 h; hit rate 3% among 750;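 active = every replicate shows growth inhibition above 50%; inconclusive = at least half but not all replicates above 50% inhibition; inactive = under half of replicates above 50% inhibition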
AI-2 QS JMH597: Vibrio harveyi AI-2 signaling luminescence modulation – JMH597 strain, confirmation; shares compounds with AI-2 QS modul; Vibrio harveyi JMH597 AI-2 quorum sensing luminescence, 9 h; luxN and CqsS knockout, AI-2 only; inhibition, % at 7.5 µM; hit rate 97% among 750; AID 2736;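 active = every replicate shows more than 75% inhibition of signal versus neutral control wells; inconclusive = half to three quarters of replicates exceed 75% inhibition; inactive = fewer than half of replicates exceed 75% inhibition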
PP1 inh confirm: human PP1 phosphatase inhibition, confirmation | shares compounds with PP1 inh | purified PP1alpha, OMFP substrate fluorescence | inhibition, % at 6.7 µM | hit rate 52% among 1,900 | AID 2358;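 active = mean PP1 inhibition above a set limit taken from the earlier primary screen, cut at about 15% in these data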
PP5 counter: inhibits human PP5 phosphatase in PP1 counter-screen; purified PP5c, OMFP fluorescence; inhibition, % at 6.7 µM; AID 2360; hit rate 4% among 1,900; shares compounds with PP1 inh;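 active = mean PP5 inhibition over triplicate wells above about 9.5% taken from the earlier PP1 screen, limit read from the data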
Numbers without * were called inactive; ? = inconclusive; nt = no result shown. Shown are actives, neighbours in structure and some others; about 2.8% of the full set was active somewhere.

SMILES	PP1 inh	pCIP destab	T cruzi repl	UBC13 polyUb	AI-2 QS modul	others
COC(=O)C1=C(c2cccc(OCc3ccccc3)c2)C[C@@H]2CC[C@H]1N2C(=O)NCc1ccc(N(C)C)cc1	9.5	nt	nt	9.5	nt
CCCCCCOc1ccc(CN2CCN(CC)CC2)cc1	-2.1	1.7	65.0*	12.9	3.3
O=c1[nH]c(O)c(/C=C2\C=Nc3ccc(OCc4ccccc4)cc32)c(=O)[nH]1	19.4*	-10.0	-14.0	-79.5	14.1	PP1 inh confirm=24.2*;PP5 counter=-4.1
CC1C(c2cccs2)=[N+]([O-])C(C)(C(=O)c2ccc(Cl)cc2)N1O (configuration not stated)	-0.6	nt	4.7	-1.7	10.4
COC(=O)C1=C(c2ccc(-c3ccccc3)c(F)c2)C[C@@H]2CC[C@H]1N2C(=O)NCCNC(C)=O	-0.3	nt	nt	1.3	nt
COC(=O)C1=C(c2cccc(OCc3ccccc3)c2)C[C@@H]2CC[C@H]1N2C(=O)NCc1ccc(C(C)(C)C)cc1	19.6*	nt	nt	-7.1	nt	PP1 inh confirm=1.8;PP5 counter=-1.4
CCc1ccc(NC(=O)CN2CC(c3ccccc3)CC2=O)cc1 (configuration not stated)	-1.2	-13.4	-3.3	-1.3	-81.5*	JMH597 growth=20.8;BB721 lum counter=87.8*;BB721 growth rt=9.8;AI-2 QS JMH597=92.3*
Cc1ccccc1-n1c(C)nc2sccc2c1=O	-0.4	-0.9	-3.8	2.8	35.7
CC1C(c2cccs2)=[N+]([O-])C(C)(C(=O)c2cccs2)N1O (configuration not stated)	-3.0	1.4	-3.2	-5.9	28.2
COc1ccc(N2C(=O)NC(=O)/C(=C/c3ccc([N+](=O)[O-])s3)C2=O)cc1	-0.3	-14.6	32.3	-26.2	?
O=C(Cc1ccccc1)OCC(=O)c1ccc(F)cc1	nt	nt	nt	2.5	nt
O=C1COc2ccc(C(=O)COC(=O)Cc3ccccc3)cc2N1	-7.3	nt	-14.9	6.5	-90.0*	JMH597 growth=-6.2;BB721 lum counter=96.4*;BB721 growth rt=-37.4;AI-2 QS JMH597=97.5*
COC(=O)C1=C(c2ccc(-c3ccccc3)c(F)c2)C[C@@H]2CC[C@H]1N2C(=O)NCc1cccc2ccccc12	23.1*	nt	nt	0.8	nt	PP1 inh confirm=4.5;PP5 counter=1.7
CN1CCc2nc(SCc3ccccc3Br)c(C#N)cc2C1	5.7	-13.9	52.2	17.8	10.5
Cc1cccc(CSc2nc3c(cc2C#N)CN(C)CC3)c1	1.8	-8.4	58.6*	3.9	-4.0
COC(=O)C1=C(c2ccc(S(C)(=O)=O)cc2)C[C@@H]2CC[C@H]1N2C(=O)NCCNC(C)=O	2.3	nt	-13.6	7.8	5.3
CC(C)(C)C(=O)NC1CCSC1=O (configuration not stated)	-3.1	1.7	-8.1	2.3	12.5
CCn1nc(/C=C/c2ccccc2)nc2c(=O)n(C)c(=O)nc1-2	nt	11.2	60.2*	-248.0	?
COc1ccc(N2C(=O)NC(=O)/C(=C\c3ccc([N+](=O)[O-])s3)C2=O)cc1	3.7	-9.7	60.1*	-23.7	?
Cc1cc(O)c2c(c1)C(=O)C13C(=C2O)C(=O)[C@H]2[C@@H](O)[C@@H]1[C@H]1[C@H](O)[C@@H]3C(=O)C3=C(O)c4c(O)cc(C)cc4C(=O)C312 (some centres not stated)	39.9*	nt	nt	-195.2	nt	PP1 inh confirm=33.5*;PP5 counter=-2.4
O=C(Cc1ccccc1)OCC(=O)c1ccccc1	nt	-16.5	-13.6	-2.2	-80.1*	JMH597 growth=18.6;BB721 lum counter=96.0*;BB721 growth rt=3.3;AI-2 QS JMH597=97.5*
COC1=CC2C3Cc4ccc(OC)c(O)c4C2(CCN3C)CC1=O (configuration not stated)	-4.0	nt	nt	nt	nt
